{
  "source": "ChEMBL document CHEMBL4049426",
  "about": "“Identification of the Clinical Candidate (R)-(1-(4-Fluorophenyl)-6-((1-methyl-1H-pyrazol-4-yl)sulfonyl)-4,4a,5,6,7,8-hexahydro-1H-pyrazolo[3,4-g]isoquinolin-4a-yl)(4-(trifluoromethyl)pyridin-2-yl)methanone (CORT125134): A Selective Glucocorticoid Receptor (GR) Antagonist” (J Med Chem, 2017)",
  "key": {"[1]": {"test": "(§1) Antagonist activity at monkey glucocorticoid receptor in primary hepatocytes assessed as dexamethasone-induced tyrosine amino transferase activity preincubated for 30 mins followed by dexamethasone addition measured after 20 hrs; call rule not given here", "format": "cell-based, Macaca mulatta"}, "Macaca mulatta": {"organism": "Macaca mulatta", "test": "as §1", "format": "cell-based"}, "Cytochrome P450 2D6": {"biological_target": "Cytochrome P450 2D6 (Homo sapiens, UniProt P10635)", "sequence (P10635 whole entry)": "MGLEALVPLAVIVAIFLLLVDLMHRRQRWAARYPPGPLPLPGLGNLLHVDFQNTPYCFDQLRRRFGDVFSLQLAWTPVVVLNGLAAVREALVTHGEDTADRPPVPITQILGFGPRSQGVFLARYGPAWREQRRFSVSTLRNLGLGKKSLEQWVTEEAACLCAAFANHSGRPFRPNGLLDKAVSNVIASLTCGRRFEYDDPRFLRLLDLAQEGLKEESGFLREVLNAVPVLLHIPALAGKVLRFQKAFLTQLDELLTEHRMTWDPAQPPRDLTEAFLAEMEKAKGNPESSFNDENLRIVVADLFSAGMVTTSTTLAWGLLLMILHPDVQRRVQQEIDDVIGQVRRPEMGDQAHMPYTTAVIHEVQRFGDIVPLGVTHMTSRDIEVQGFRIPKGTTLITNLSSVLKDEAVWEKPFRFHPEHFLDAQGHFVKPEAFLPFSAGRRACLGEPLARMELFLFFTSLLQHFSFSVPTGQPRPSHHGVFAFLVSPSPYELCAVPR", "test": "Inhibition of CYP2D6 (unknown origin)", "format": "ADME"}, "progesterone receptor": {"biological_target": "T1, progesterone receptor (Homo sapiens, UniProt P06401)", "T1 sequence (P06401 whole entry)": "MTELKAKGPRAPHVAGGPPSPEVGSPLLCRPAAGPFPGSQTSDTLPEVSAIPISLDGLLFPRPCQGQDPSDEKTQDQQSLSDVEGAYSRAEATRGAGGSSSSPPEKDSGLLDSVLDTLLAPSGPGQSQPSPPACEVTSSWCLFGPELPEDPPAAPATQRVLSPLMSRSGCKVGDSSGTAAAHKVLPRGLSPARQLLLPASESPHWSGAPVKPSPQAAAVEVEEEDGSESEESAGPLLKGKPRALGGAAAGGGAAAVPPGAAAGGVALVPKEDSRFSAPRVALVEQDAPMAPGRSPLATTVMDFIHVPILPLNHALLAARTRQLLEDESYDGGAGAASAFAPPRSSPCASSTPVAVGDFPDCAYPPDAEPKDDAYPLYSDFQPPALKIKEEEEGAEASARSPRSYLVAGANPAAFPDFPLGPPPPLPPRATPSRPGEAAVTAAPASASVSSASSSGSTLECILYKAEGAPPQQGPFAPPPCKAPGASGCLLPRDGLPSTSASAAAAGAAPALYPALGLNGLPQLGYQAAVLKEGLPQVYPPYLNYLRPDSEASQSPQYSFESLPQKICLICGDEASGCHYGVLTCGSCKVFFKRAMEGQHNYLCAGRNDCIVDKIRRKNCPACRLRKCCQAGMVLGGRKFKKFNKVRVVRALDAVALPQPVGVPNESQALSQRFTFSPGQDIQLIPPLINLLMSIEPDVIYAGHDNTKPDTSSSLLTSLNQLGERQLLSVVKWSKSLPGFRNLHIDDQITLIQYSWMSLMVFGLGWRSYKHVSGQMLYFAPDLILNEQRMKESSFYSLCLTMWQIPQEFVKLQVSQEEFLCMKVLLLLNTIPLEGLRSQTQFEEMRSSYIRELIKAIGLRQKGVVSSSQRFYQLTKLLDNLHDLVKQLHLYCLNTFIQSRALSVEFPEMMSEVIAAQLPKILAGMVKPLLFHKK", "test": "Inhibition of radioligand binding to progesterone receptor (unknown origin) at 1 uM relative to control"}, "Cytochrome P450 1A2 [2]": {"biological_target": "T2, Cytochrome P450 1A2 (Homo sapiens, UniProt P05177)", "T2 sequence (P05177 whole entry)": "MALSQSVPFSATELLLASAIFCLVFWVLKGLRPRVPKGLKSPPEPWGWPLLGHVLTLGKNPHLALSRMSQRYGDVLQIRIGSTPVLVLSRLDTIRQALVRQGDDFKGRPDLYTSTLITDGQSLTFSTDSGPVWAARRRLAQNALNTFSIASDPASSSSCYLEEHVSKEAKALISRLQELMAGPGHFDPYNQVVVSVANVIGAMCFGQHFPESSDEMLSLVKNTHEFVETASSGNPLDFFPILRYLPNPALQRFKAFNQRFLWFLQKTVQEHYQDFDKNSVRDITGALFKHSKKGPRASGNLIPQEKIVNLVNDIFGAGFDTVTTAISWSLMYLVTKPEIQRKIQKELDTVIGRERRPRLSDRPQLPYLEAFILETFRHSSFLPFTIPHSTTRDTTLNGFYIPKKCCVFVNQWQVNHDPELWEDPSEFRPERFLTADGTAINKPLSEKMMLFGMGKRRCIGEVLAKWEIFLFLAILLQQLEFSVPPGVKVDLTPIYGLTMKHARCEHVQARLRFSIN", "test": "Induction of CYP1A2 in human hepatocytes", "format": "ADME, cell-based"}, "Cytochrome P450 1A2 [3]": {"biological_target": "T2, Cytochrome P450 1A2", "test": "Inhibition of CYP1A2 (unknown origin)", "format": "ADME"}, "[4]": {"test": "Oral bioavailability in Sprague-Dawley CD-1 rat plasma at 5 mg/kg administered through gavage measured up to 24 hrs by LC/MS analysis", "format": "ADME, organism-based", "summary_of_the_method": "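Jugular-catheterized male Sprague Dawley CD-1 rats (220-250g). Oral arm: five rats, 5mg/kg gavage, 1mg/mL in DMSO:0.5% methylcellulose 10:90, 5mL/kg, sampled pre-dose and 0.25-24 h. i.v. arm: three rats, 1mg/kg, 0.5mg/mL in DMSO:PEG400:propylene glycol 10:45:45, sampled pre-dose and 0.08-24 h. Plasma by LC/MS.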"}, "Cytochrome P450 2C8": {"biological_target": "T3, Cytochrome P450 2C8 (Homo sapiens, UniProt P10632)", "T3 sequence (P10632 whole entry)": "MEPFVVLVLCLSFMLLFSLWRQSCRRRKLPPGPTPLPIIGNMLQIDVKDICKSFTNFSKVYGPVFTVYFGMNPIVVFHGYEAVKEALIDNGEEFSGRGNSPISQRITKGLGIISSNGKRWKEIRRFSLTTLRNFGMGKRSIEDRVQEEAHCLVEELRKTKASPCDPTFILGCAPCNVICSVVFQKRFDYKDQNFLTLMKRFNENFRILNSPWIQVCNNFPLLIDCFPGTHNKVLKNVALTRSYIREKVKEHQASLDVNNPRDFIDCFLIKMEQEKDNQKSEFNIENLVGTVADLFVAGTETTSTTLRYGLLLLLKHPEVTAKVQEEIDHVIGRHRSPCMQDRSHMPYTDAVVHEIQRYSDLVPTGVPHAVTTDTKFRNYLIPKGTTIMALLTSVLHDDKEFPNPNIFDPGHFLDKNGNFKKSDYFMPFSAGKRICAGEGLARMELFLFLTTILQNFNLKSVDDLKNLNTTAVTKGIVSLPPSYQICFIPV", "test": "Inhibition of CYP2C8 (unknown origin)"}},
  "data": [
    {"smiles": "Cn1cc(S(=O)(=O)N2CCC3=Cc4c(cnn4-c4ccc(F)cc4)C[C@]3(C(=O)c3cc(C(F)(F)F)ccn3)C2)cn1", "note": "[RELACORILANT]", "values": [
      {"measurement": "Ki", "setting": "[1]", "value": 210, "unit": "nM"},
      {"measurement": "Imax", "setting": "Macaca mulatta", "value": 99, "unit": "%"},
      {"measurement": "IC50", "setting": "Cytochrome P450 2D6", "value": 9000, "unit": "nM"},
      {"measurement": "inhibition at 1 µM", "setting": "progesterone receptor", "value": "< 10", "unit": "%"},
      {"measurement": "Activity", "setting": "Cytochrome P450 1A2 [2]", "value": "Not Active"},
      {"measurement": "IC50", "setting": "Cytochrome P450 1A2 [3]", "value": "> 10000", "unit": "nM"},
      {"measurement": "bioavailability", "setting": "[4]", "value": 89, "unit": "%"},
      {"measurement": "IC50", "setting": "Cytochrome P450 2C8", "value": 210, "unit": "nM"}
    ]}
  ]
}
